Source: ChEMBL document CHEMBL3297671, “Identification and bioactivity of 3-epi-xestoaminol C isolated from the New Zealand brown alga Xiphophora chondrophylla” (J Nat Prod, 2014)
Values after ≈ are worked out from the molar mass of the structure shown. Active and inactive are the calls of the source. The calls are words filed in the database; no cut-off is given here.

Legend:
Saccharomyces cerevisiae [1] = test: Antimicrobial activity against Saccharomyces cerevisiae assessed as compound level causing less than 2% growth after 16 hrs by serial dilution method; type: functional
Procedure, shortened: (§1)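 Values are read from dose-response curves. No IC50 is calculated where the curve is too steep.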

Saccharomyces cerevisiae [2] = test: Antimicrobial activity against Saccharomyces cerevisiae after 16 hrs by serial dilution method; type: functional, organism-based; procedure, shortened: as §1
HL-60 [3] = test: Cytotoxicity against human HL60 cells assessed as compound level causing less than 2% growth after 48 hrs by MTT assay; type: functional
Escherichia coli [4] = test: Antimicrobial activity against Escherichia coli ATCC 25922 assessed as compound level causing less than 2% growth after 16 hrs by serial dilution method; type: functional; conditions: ATCC 25922, 16 h
Staphylococcus aureus [5] = test: Antimicrobial activity against Staphylococcus aureus ATCC 25923 assessed as compound level causing less than 2% growth after 16 hrs by serial dilution method; type: functional; conditions: ATCC 25923, 16 h; procedure, shortened: as §1
HL-60 [6] = test: Cytotoxicity against human HL60 cells after 48 hrs by MTT assay; type: functional, cell-based; conditions: HL-60, 48 h
Pseudomonas aeruginosa [7] = test: Antimicrobial activity against Pseudomonas aeruginosa PAO1 after 16 hrs by serial dilution method; type: functional, organism-based
Pseudomonas aeruginosa [8] = test: Antimicrobial activity against Pseudomonas aeruginosa PAO1 assessed as compound level causing less than 2% growth after 16 hrs by serial dilution method; type: functional
[9] = Cytotoxicity against human HEK cells assessed as compound level causing less than 2% growth after 48 hrs by MTT assay; type: functional, HEK293
[10] = Cytotoxicity against human HEK cells after 48 hrs by MTT assay; type: functional, cell-based; conditions: HEK293, 48 h
Staphylococcus aureus [11] = test: Antimicrobial activity against Staphylococcus aureus ATCC 25923 after 16 hrs by serial dilution method; type: functional, organism-based; conditions: ATCC 25923, 16 h
Escherichia coli [12] = test: Antimicrobial activity against Escherichia coli ATCC 25922 after 16 hrs by serial dilution method; type: functional, organism-based; conditions: ATCC 25922, 16 h

Row | SMILES | MIC (Saccharomyces cerevisiae [1]) | IC50 (Saccharomyces cerevisiae [2]) | MIC (HL-60 [3]) | MIC (Escherichia coli [4]) | MIC (Staphylococcus aureus [5]) | IC50 (HL-60 [6]) | IC50 (Pseudomonas aeruginosa [7]) | MIC (Pseudomonas aeruginosa [8]) | MIC [9] | IC50 [10] | IC50 (Staphylococcus aureus [11]) | IC50 (Escherichia coli [12]) | IC50 (Pseudomonas aeruginosa [7]; Pseudomonas aeruginosa, PAO1, 16 h, read-out: IC50) | MIC (Pseudomonas aeruginosa [8]; PAO1, 16 h)
1 | C[C@@H]1C[C@@H]([C@H](O)CC2CC(=O)NC(=O)C2)C(=O)[C@@H](C)C1 [CYCLOHEXIMIDE] | 1 µM (≈ 0.281 µg/mL) | 0.04 µM | – | – | – | – | – | – | – | – | – | – | – | –
2 | CCCCCCCCCCC[C@H](O)[C@H](C)N | inactive | 17.1 µM | 32.7 µM (≈ 7.5 µg/mL) | 32.6 µM (≈ 7.48 µg/mL) | 65.1 µM (≈ 14.9 µg/mL) | 8.8 µM | Not Active | inactive | 32.7 µM (≈ 7.5 µg/mL) | 18 µM | 17 µM | – | – | –
3 | CN(C)[C@@H]1C(O)=C(C(N)=O)C(=O)[C@@]2(O)C(O)=C3C(=O)c4c(O)cccc4[C@@](C)(O)[C@H]3C[C@@H]12 [TETRACYCLINE] | – | – | – | ≥ 500 µM | 62.5 µM (≈ 27.8 µg/mL) | – | – | – | – | – | 5.7 µM | 26.4 µM | 143 µM | > 500 µM
